Data published in ChEMBL document CHEMBL4689842, “EUbOPEN Chemogenomics Library wave 1” (2021).

Tested on: U2OS
Experiment: Multiplex assay against U2OS
Assay type: toxicity, cell-based
Conditions: human
In short: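 Four dyes were applied at seeding to live cells: Hoechst33342, BioTracker Green Microtubule Cytoskeleton Dye, MitoTracker Red and Annexin V Alexa Fluor 680. Imaging after compound addition used a CQ1 microscope at 37°C and 5% CO2. CellPathfinder machine-learning gating then sorted cells into Hoechst high-intensity objects or normal cells, normal cells into healthy, pyknosed or fragmented nuclei, and pyknosed cells into mitotic or apoptotic, with tubulin, mitochondrial-mass and membrane-permeability phenotypes given as per cents of healthy-nucleus cells.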

[1] = 12 h, 1 µM, compound concentration 1 uM, replicate 1
[2] = 12 h, 1 µM, compound concentration 1 uM, replicate 2
[3] = 12 h, 10 µM, compound concentration 10 uM, replicate 1
[4] = 12 h, 10 µM, compound concentration 10 uM, replicate 2
[5] = 24 h, 1 µM, compound concentration 1 uM, replicate 1
[6] = 24 h, 1 µM, compound concentration 1 uM, replicate 2
[7] = 24 h, 10 µM, compound concentration 10 uM, replicate 1
[8] = 24 h, 10 µM, compound concentration 10 uM, replicate 2
[9] = 48 h, 1 µM, compound concentration 1 uM, replicate 1
[10] = 48 h, 1 µM, compound concentration 1 uM, replicate 2
[11] = 48 h, 10 µM, compound concentration 10 uM, replicate 1
[12] = 48 h, 10 µM, compound concentration 10 uM, replicate 2

## CC(/C=C1\SC(=S)N(CCCC(=O)Nc2ccc(C(=O)O)c(O)c2)C1=O)=C\c1ccccc1
[1]
  Population Apoptotic (%): 53%
  Population Fragmented Nuclei (%): 8%
  Population Healthy Nuclei (%): 77%
  Population Hoechst High Intensity Objects (%): 3%
  Population Membrane Permeable-Phenotype (%): 7%
  Population Mitochondria Different-Phenotype (%): 5%
  Population Mitotic Cells (%): 46%
  Population Normal (%): 96%
  Population Pyknosed Nuclei (%): 13%
  Population Tubulin-Different-Phenotype (%): 13%
  Total Cell Count: 154
[2]
  Population Apoptotic (%): 33%
  Population Fragmented Nuclei (%): 10%
  Population Healthy Nuclei (%): 81%
  Population Hoechst High Intensity Objects (%): 6%
  Population Mitochondria Different-Phenotype (%): 7%
  Population Mitotic Cells (%): 66%
  Population Normal (%): 93%
  Population Pyknosed Nuclei (%): 7%
  Population Tubulin-Different-Phenotype (%): 7%
  Total Cell Count: 65
[3]
  Population Apoptotic (%): 42%
  Population Fragmented Nuclei (%): 7%
  Population Healthy Nuclei (%): 86%
  Population Hoechst High Intensity Objects (%): 9%
  Population Membrane Permeable-Phenotype (%): 9%
  Population Mitochondria Different-Phenotype (%): 5%
  Population Mitotic Cells (%): 57%
  Population Normal (%): 90%
  Population Pyknosed Nuclei (%): 5%
  Population Tubulin-Different-Phenotype (%): 8%
  Total Cell Count: 117
[4]
  Population Apoptotic (%): 44%
  Population Fragmented Nuclei (%): 17%
  Population Healthy Nuclei (%): 72%
  Population Hoechst High Intensity Objects (%): 7%
  Population Membrane Permeable-Phenotype (%): 6%
  Population Mitochondria Different-Phenotype (%): 6%
  Population Mitotic Cells (%): 55%
  Population Normal (%): 92%
  Population Pyknosed Nuclei (%): 10%
  Population Tubulin-Different-Phenotype (%): 9%
  Total Cell Count: 88
[5]
  Population Apoptotic (%): 53%
  Population Fragmented Nuclei (%): 6%
  Population Healthy Nuclei (%): 83%
  Population Hoechst High Intensity Objects (%): 4%
  Population Membrane Permeable-Phenotype (%): 5%
  Population Mitochondria Different-Phenotype (%): 9%
  Population Mitotic Cells (%): 46%
  Population Normal (%): 95%
  Population Pyknosed Nuclei (%): 10%
  Population Tubulin-Different-Phenotype (%): 5%
  Total Cell Count: 151
[6]
  Population Apoptotic (%): 54%
  Population Fragmented Nuclei (%): 12%
  Population Healthy Nuclei (%): 76%
  Population Hoechst High Intensity Objects (%): 6%
  Population Membrane Permeable-Phenotype (%): 4%
  Population Mitochondria Different-Phenotype (%): 10%
  Population Mitotic Cells (%): 45%
  Population Normal (%): 93%
  Population Tubulin-Different-Phenotype (%): 12%
  Total Cell Count: 64
[7]
  Population Apoptotic (%): 36%
  Population Fragmented Nuclei (%): 11%
  Population Healthy Nuclei (%): 81%
  Population Hoechst High Intensity Objects (%): 5%
  Population Membrane Permeable-Phenotype (%): 5%
  Population Mitochondria Different-Phenotype (%): 8%
  Population Mitotic Cells (%): 63%
  Population Normal (%): 94%
  Population Pyknosed Nuclei (%): 6%
  Population Tubulin-Different-Phenotype (%): 6%
  Total Cell Count: 151
[8]
  Population Apoptotic (%): 44%
  Population Fragmented Nuclei (%): 9%
  Population Healthy Nuclei (%): 83%
  Population Hoechst High Intensity Objects (%): 4%
  Population Mitochondria Different-Phenotype (%): 14%
  Population Mitotic Cells (%): 55%
  Population Normal (%): 95%
  Population Pyknosed Nuclei (%): 7%
  Population Tubulin-Different-Phenotype (%): 14%
  Total Cell Count: 115
[9]
  Population Apoptotic (%): 61%
  Population Fragmented Nuclei (%): 2%
  Population Healthy Nuclei (%): 92%
  Population Hoechst High Intensity Objects (%): 1%
  Population Membrane Permeable-Phenotype (%): 1%
  Population Mitochondria Different-Phenotype (%): 9%
  Population Mitotic Cells (%): 38%
  Population Normal (%): 98%
  Population Pyknosed Nuclei (%): 5%
  Population Tubulin-Different-Phenotype (%): 10%
  Total Cell Count: 142
[10]
  Population Apoptotic (%): 50%
  Population Fragmented Nuclei (%): 7%
  Population Healthy Nuclei (%): 84%
  Population Hoechst High Intensity Objects (%): 4%
  Population Membrane Permeable-Phenotype (%): 10%
  Population Mitochondria Different-Phenotype (%): 14%
  Population Mitotic Cells (%): 50%
  Population Normal (%): 95%
  Population Pyknosed Nuclei (%): 8%
  Population Tubulin-Different-Phenotype (%): 14%
  Total Cell Count: 60
[11]
  Population Apoptotic (%): 31%
  Population Fragmented Nuclei (%): 5%
  Population Healthy Nuclei (%): 87%
  Population Hoechst High Intensity Objects (%): 2%
  Population Membrane Permeable-Phenotype (%): 2%
  Population Mitochondria Different-Phenotype (%): 11%
  Population Mitotic Cells (%): 68%
  Population Normal (%): 97%
  Population Pyknosed Nuclei (%): 7%
  Population Tubulin-Different-Phenotype (%): 11%
  Total Cell Count: 241
[12]
  Population Apoptotic (%): 16%
  Population Fragmented Nuclei (%): 4%
  Population Healthy Nuclei (%): 92%
  Population Hoechst High Intensity Objects (%): 0%
  Population Membrane Permeable-Phenotype (%): 1%
  Population Mitochondria Different-Phenotype (%): 17%
  Population Mitotic Cells (%): 83%
  Population Normal (%): 99%
  Population Pyknosed Nuclei (%): 2%
  Population Tubulin-Different-Phenotype (%): 19%
  Total Cell Count: 147
